Among the data in ChEMBL document CHEMBL1144441, “Identification of a novel cardenolide (2''-oxovoruscharin) from Calotropis procera and the hemisynthesis of novel derivatives displaying potent in vitro antitumor activities and high in vivo tolerance: structure-activity relationship analyses” (J Med Chem, 2005) are IC50 and MTD values, retold here.

The test system of one experiment is HCT-15. As to the kind of experiment: Concentration required for 50% growth inhibition of human HCT-15 cancer cell lines after 3 days of culture. Type of experiment: functional, cell-based. Particulars: HCT-15, 72 h. An outline of the steps:
(§1)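 MTT overall-growth assay on the five lines. Cells were plated for 24 h at 10 000–40 000 cells/mL, depending on cell type. Nine concentrations from 10^-9 to 10^-5 M in semilog steps were applied for 72 h. Formazan was read at 570 nm against a 630 nm reference, in sextuplicate. IC50 = concentration reducing overall growth by 50% versus untreated control.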

Experiment [1] deals with Mus musculus. Nature of the experiment: Maximum tolerated dose after intraperitoneal administration in mouse (period of 28 days); not determined. Type of experiment: functional. An outline of the steps:
(§2)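 Healthy, non-tumour-bearing B6D2F1 mice given one acute intraperitoneal dose, three mice per dose group, doses 5, 10, 20, 40, 80, 120 and 160 mg/kg. Survival and body weight followed for 28 days after injection. MTD is the highest single dose causing no deaths over the period.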

The next experiment has as its system U373 MG. Nature of the experiment: Concentration required for 50% growth inhibition of human U373 cancer cell lines after 3 days of culture. Format: functional, cell-based, U-373MG ATCC. Particulars: 72 h. In a few lines: as §1
Experiment [2] is described as follows: Concentration required for 50% growth inhibition of human Hs 683 cancer cell lines after 3 days of culture. Type of experiment: functional, cell-based. Conditions: 72 h. In a few lines:
as §1

In a further experiment the test system is LoVo. Nature of the experiment: Concentration required for 50% growth inhibition of human LoVo cancer cell lines after 3 days of culture. Format: functional, cell-based. Conditions: 72 h. In a few lines:
as §1

A further experiment deals with A549. Nature of the experiment: Concentration required for 50% growth inhibition of human A549 cancer cell lines after 3 days of culture. Format: functional, cell-based. Conditions: A549, 72 h. An outline of the steps:
as §1

In experiment [3] the target is Sodium/potassium-transporting ATPase subunit alpha-1 (Sus scrofa, UniProt P05024). Nature of the experiment: In vitro inhibitory activity against porcine Na+/K+-ATPase. An outline of the steps:
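Porcine cerebral cortex Na+/K+-ATPase (3 × 10-3 units), preincubated 30 min at 37 °C in 30 mM Tris-HCl pH 7.4, 5 mM MgCl2 with inhibitor (1 to 50 000 nM). ADP formation coupled via pyruvate kinase/lactate dehydrogenase, excess phosphoenolpyruvate, to NADH oxidation.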

Experiment [4] deals with Mus musculus. As to the kind of experiment: Maximum tolerated dose after intraperitoneal administration in mouse (period of 28 days). Type of experiment: functional. In a few lines:
as §2

For `CC(=O)CCC(=O)OC[C@]12C[C@H]3OC4(O)[C@@H](O[C@H](C)C[C@@]45NC(=O)CS5)O[C@@H]3C[C@@H]1CC[C@@H]1[C@@H]2CC[C@]2(C)[C@@H](C3=CC(=O)OC3)CC[C@]12CO` (stereo not given in full), the IC50 with HCT-15 amounted to 3.24 µM; with U373 MG, 3.23 µM; in experiment [2], 0.758 µM; in the experiment on LoVo, 3 µM; with A549, 0.463 µM. This compound also displayed an MTD with Mus musculus [1] of 20 mg/kg.
Consider `C[C@@H]1C[C@@]2(N=C(N)CS2)[C@]2(O)O[C@@H]3C[C@@]4(C=O)[C@@H](CC[C@@H]5[C@@H]4CC[C@]4(C)[C@@H](C6=CC(=O)OC6)CC[C@]54O)C[C@H]3O[C@@H]2O1`, for which the IC50 in experiment [3] stood at 0.068 µM; with HCT-15 it was 0.028 µM; in the experiment on U373 MG, 0.04 µM; in experiment [2] it was 0.004 µM; in the experiment with LoVo, 0.01 µM; in the experiment on A549, 0.025 µM. The same compound came in with an MTD in the experiment on Mus musculus [4] of 5 mg/kg.
As to `C[C@@H]1C[C@@]2(NC(=O)CS2)C2(O)O[C@@H]3C[C@@]4(COC(=O)c5ccccc5)[C@@H](CC[C@@H]5[C@@H]4CC[C@]4(C)[C@@H](C6=CC(=O)OC6)CC[C@]54CO)C[C@H]3O[C@@H]2O1` (stereo not given in full), the concentration for half-maximal inhibition (IC50) in the experiment on HCT-15 was 3.62 µM; in the experiment on U373 MG, 4.17 µM; in experiment [2] it was 0.778 µM; in the experiment on LoVo, 2.37 µM; with A549 it was 0.625 µM. Also, the MTD in the experiment with Mus musculus [4] is >40 mg/kg.
Regarding `CC(=O)OC[C@]12C[C@H]3OC4(O)[C@@H](O[C@H](C)C[C@@]45N=C(N)CS5)O[C@@H]3C[C@@H]1CC[C@@H]1[C@@H]2CC[C@]2(C)[C@@H](C3=CC(=O)OC3)CC[C@]12CO` (stereo not given in full), the concentration for half-maximal inhibition (IC50) in experiment [3] is 12.1 µM; in the experiment with HCT-15 it was 4.13 µM; with U373 MG it was > 4.15 µM; in experiment [2], > 1.28 µM; in the experiment with LoVo it was 3.54 µM; with A549 it was 3.71 µM. For the same compound, the MTD in the experiment on Mus musculus [4] is >40 mg/kg.
Take `C[C@@H]1C[C@@]2(N=C(N)CS2)C2(O[Si](C)(C)C)O[C@@H]3C[C@@]4(CO[Si](C)(C)C)[C@@H](CC[C@@H]5[C@@H]4CC[C@]4(C)[C@@H](C6=CC(=O)OC6)CC[C@]54CO[Si](C)(C)C)C[C@H]3O[C@@H]2O1` (stereo not given in full): the IC50 in experiment [3] was > 50 µM; in the experiment on HCT-15, > 10 µM; with U373 MG, > 10 µM; in experiment [2], > 10 µM; with LoVo, > 10 µM; with A549, > 10 µM. For the same compound, in the experiment on Mus musculus [4], the maximal tolerated dose (MTD) was >160 mg/kg.
On to `CC(=O)OC[C@]12C[C@H]3OC4(O)[C@@H](O[C@H](C)C[C@@]45NC(=O)CS5)O[C@@H]3C[C@@H]1CC[C@@H]1[C@@H]2CC[C@]2(C)[C@@H](C3=CC(=O)OC3)CC[C@]12CO` (stereo not given in full), for which the IC50 with HCT-15 was found to be 4.43 µM; with U373 MG it was 4.6 µM; in experiment [2], 2.78 µM; with LoVo, 2.77 µM; in the experiment on A549 it was 1.86 µM. Further, the MTD with Mus musculus [4] is >40 mg/kg.
`C[C@@H]1C[C@@]2(N=C(N)CS2)C2(O)O[C@@H]3C[C@@]4(COC(=O)c5ccccc5)[C@@H](CC[C@@H]5[C@@H]4CC[C@]4(C)[C@@H](C6=CC(=O)OC6)CC[C@]54CO)C[C@H]3O[C@@H]2O1` (stereo not given in full): the IC50 in experiment [3] is > 50 µM; in the experiment with HCT-15 it was > 10 µM; with U373 MG it was > 10 µM; in experiment [2], > 10 µM; in the experiment on LoVo, > 10 µM; with A549 it was > 10 µM. Also, the MTD in the experiment on Mus musculus [4] is >40 mg/kg.
For the compound `C[C@@H]1C[C@@]2(N=C(N)CS2)C2(O[Si](C)(C)C)O[C@@H]3C[C@@]4(CO[Si](C)(C)C)[C@@H](CC[C@@H]5[C@@H]4CC[C@]4(C)[C@@H](C6=CC(=O)OC6)CC[C@]54CO)C[C@H]3O[C@@H]2O1` (stereo not given in full), the 50% inhibitory concentration (IC50) in experiment [3] came out at 4.08 µM; with HCT-15 it was 3.66 µM; in the experiment with U373 MG, 4.62 µM; in experiment [2], 1.11 µM; with LoVo it was 3.85 µM; with A549, 2.58 µM. Moreover, the MTD in the experiment on Mus musculus [4] was >160 mg/kg.
As to `C[C@@H]1C[C@@]2(NC(=O)CS2)C2(O)O[C@@H]3C[C@@]4(COC(=O)CCc5ccccc5)[C@@H](CC[C@@H]5[C@@H]4CC[C@]4(C)[C@@H](C6=CC(=O)OC6)CC[C@]54CO)C[C@H]3O[C@@H]2O1` (stereo not given in full), the IC50 was > 10 µM in the experiment on HCT-15; 4.19 µM in the experiment with U373 MG; > 10 µM in experiment [2]; > 10 µM in the experiment on LoVo; > 10 µM in the experiment with A549. Also, in the experiment with Mus musculus [4], the maximal tolerated dose (MTD) is >40 mg/kg.
Consider `C[C@@H]1C[C@@]2(N=C(N)CS2)C2(O[Si](C)(C)C)O[C@@H]3C[C@@]4(CO)[C@@H](CC[C@@H]5[C@@H]4CC[C@]4(C)[C@@H](C6=CC(=O)OC6)CC[C@]54CO[Si](C)(C)C)C[C@H]3O[C@@H]2O1` (stereo not given in full), for which the 50% inhibitory concentration (IC50) in experiment [3] turned out to be 1.89 µM; in the experiment on HCT-15, 0.454 µM; in the experiment on U373 MG, 0.925 µM; in experiment [2] it was 0.346 µM; with LoVo, 0.34 µM; in the experiment on A549, 0.126 µM. Besides, the MTD in the experiment with Mus musculus [4] was >160 mg/kg.
`CC(=O)OC[C@]12C[C@H]3OC4(O[Si](C)(C)C)[C@@H](O[C@H](C)C[C@@]45N=C(N)CS5)O[C@@H]3C[C@@H]1CC[C@@H]1[C@@H]2CC[C@]2(C)[C@@H](C3=CC(=O)OC3)CC[C@]12CO[Si](C)(C)C` (stereo not given in full): the IC50 was > 50 µM in experiment [3]; > 10 µM in the experiment on HCT-15; > 10 µM with U373 MG; 7.92 µM in experiment [2]; 9.57 µM with LoVo; > 10 µM in the experiment with A549. The MTD in the experiment on Mus musculus [4] was >160 mg/kg.
Regarding `C[C@@H]1C[C@@]2(N=C(N)CS2)C2(O[Si](C)(C)C)O[C@@H]3C[C@@]4(C=O)[C@@H](CC[C@@H]5[C@@H]4CC[C@]4(C)[C@@H](C6=CC(=O)OC6)CC[C@]54CO[Si](C)(C)C)C[C@H]3O[C@@H]2O1` (stereo not given in full), the IC50 is 50 µM in experiment [3]; > 10 µM in the experiment with HCT-15; > 10 µM with U373 MG; 8.6 µM in experiment [2]; > 10 µM with LoVo; 7.54 µM in the experiment on A549. Besides, the maximal tolerated dose (MTD) in the experiment on Mus musculus [4] was >160 mg/kg.
